Screening results from PubChem.
MPTP inh: inhibitors of mitochondrial permeability transition pore; inhibition, % at 10 µM; AID 602449; 360,000 compounds, 1.4% hits; isolated mouse mitochondria, Ca2+ swelling absorbance, 30 min;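 active means inhibition of 50% or more, scaled per plate between neutral and stimulator controls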;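 further: 0% = DMSO wells given calcium and 100% = 1 mM EGTA wells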
Redox H2O2 prof: compounds producing H2O2 with reducing agent – biochemical, NIH compound library profiling, artefact control for MLSCN library redox annotation, primary screen. activation, % at 10 µM. AID 878. 200,000 compounds, 0.03% hits. DTT-dependent redox cycling H2O2, phenol red/HRP absorbance; 100% = 100 µM peroxide control, 0% = buffer;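 active means activation of at least 50% relative to the plate's high and low controls in the primary single-dose screen; inactive means activation below 50%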;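 further: compound incubated with DTT at 0.8 mM final as the reducing agent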
T cruzi repl: T. cruzi replication inhibition; T. cruzi beta-gal in NIH3T3, luminescence, 90 h; inhibition, % (concentration not given with the values); 300,000 compounds, 1.4% hits; AID 1885;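 active means mean inhibition across valid replicates above about 55%, limit read from the data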;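 further: signal also drops with host cell toxicity which is not excluded here; 0% = plate median of DMSO wells and 100% = zero luminescence signal; higher percent means less beta-gal luminescence so fewer parasites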
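System: mouse NIH/3T3 fibroblasts infected with β-gal-expressing T. cruzi Tulahuen C4 / Input: NIH/3T3 cells, 5,000 per well / Buffer or medium: Low-serum DMEM with 2% FBS / Probe or stimulus: 5000 reporter trypomastigotes per well / Schedule: ≥90 h infection period, 3 h prior cell attachment / Measured by: GalScreen luminescence, 60 min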
Hep lipid drop: hepatic lipid droplet formation modulation; inhibition, % at 6.5 µM; 240,000 compounds, 0.4% hits; AML12 mouse hepatocytes, oleate lipid droplets, BODIPY imaging;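 active means lipid droplet intensity inhibited by at least 50%, with more than 500 cells counted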
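Assay system: AML12 mouse liver cells | Compound dosing: One dose, 6.5 µM compound | Read-out basis: Droplet intensity reduction, % inhibition | Measured by: Fluorescence imaging, 20x objective, two fields per well | Schedule: Overnight treatment with compound plus oleate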
L major viab: reduces viability of Leishmania major promastigotes; inhibition, % at 10 µM; resazurin fluorescence viability; 200,000 compounds, 9% hits; AID 1063; in the data active means inhibition above about 50%;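 further: promastigotes grown with compound for 44 hours at 28 °C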
Rh123 counter: Rhodamine 123 counter-screen of mitochondrial pore hits. isolated mitochondria, membrane potential, Rhodamine 123 fluorescence. shares compounds with MPTP inh. 5,000 compounds, 78% hits. AID 624504. inhibition, % at 10 µM; in the data active means inhibition above about 22%;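 further: 0% = DMSO vehicle and 100% = positive control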
MPTP swell DR: dose response confirmation of mitochondrial permeability transition pore inhibitors; shares compounds with MPTP inh; isolated mitochondria swelling, absorbance; IC50, µM; 780 compounds, 58% hits; AID 651561; in the data active means IC50 below about 20 µM
MPTP counter DR: counter-screen for mitochondrial permeability transition pore inhibitors, dose response. shares compounds with MPTP inh. 780 compounds, 49% hits. AID 651564. IC50, µM. isolated mitochondria counterscreen, fluorescence read-out; in the data active means IC50 below about 80 µM
* hit, by the source's call; i = inactive; nt = not tested or not shown. The entries come from a sample that favours hits as a whole.

SMILES	MPTP inh	Redox H2O2 prof	T cruzi repl	Hep lipid drop	L major viab	Rh123 counter	others
Cn1c(NCc2c(O)ccc3ccccc23)nc2ccccc21	50.7*	-0.2	-4.6	-11.4	100.4*	45.2*
CC(C)N1CCN(Cc2nc(-c3ccccc3)cs2)CC1CCO (stereo not drawn)	1.5	-1.1	5.2	-11.4	3.3	nt
O=C(CNS(=O)(=O)c1ccccc1)NCC(=O)OCc1ccc(C(=O)c2ccccc2)cc1	4.0	-0.5	10.4	-3.0	13.3	nt
S=C(NCCOCCOCCNC(=S)Nc1ccccc1)Nc1ccccc1	2.5	0.1	-12.4	-1.3	3.9	nt
O=C(c1ccccc1)c1cnc(Nc2ccc(Cl)c(Cl)c2)s1	62.4*	-4.8	8.2	nt	-1.6	44.1*
COc1cccc(NC(=S)Nc2ccc(Br)cc2Cl)c1	55.5*	nt	5.4	-18.6	nt	68.8*
O=[N+]([O-])c1ccc(O)c(N=Cc2sc3ccccc3c2O)c1	59.8*	0.3	-10.3	-5.9	5.2	67.3*
CSc1nc(Cl)c(Cc2ccc(OC(C)C)cc2)c(N(C)C)n1	59.5*	0.2	-33.5	9.3	6.6	10.3	MPTP swell DR=i;MPTP counter DR=35.2*
Cc1c(Cl)cccc1NC(=S)NCC1COc2ccccc2O1 (stereo not drawn)	63.1*	-1.6	-10.6	3.7	16.8	92.9*
CCOc1cc(/C=N/Nc2nc(Nc3ccccc3)nc(N3CCCCC3)n2)ccc1OCC(=O)O	2.6	-0.4	7.7	0.6	-11.5	nt
CC1(C(=O)Nc2ccc(Cl)c(Cl)c2)CCN1C(=O)C1CCCCC1 (stereo not drawn)	0.9	nt	nt	nt	nt	nt
ONC(=Nc1ccc(Cl)cc1)c1ccccc1	0.5	3.5	-2.8	0.1	-3.4	nt
CN1CCC(=C2c3ccccc3Sc3ccccc32)CC1	92.0*	nt	nt	nt	nt	-9.2	MPTP swell DR=7.26*;MPTP counter DR=>80
S=C(Nc1ccccc1)Nc1ccc(OCc2ccc(Cl)cc2Cl)cc1	84.8*	3.2	-14.9	7.2	18.4	88.7*
COc1cc(OC)c(NC(=O)c2sc3ncn(CC(=O)N4CCOCC4)c(=O)c3c2C)cc1Cl	-1.6	nt	22.1	-21.3	nt	nt
O=C(CCCCn1c(=O)[nH]c2ccccc2c1=O)NC1CCN(Cc2ccccc2)CC1	-1.1	0.2	3.7	nt	-6.0	nt
C=CCN1C(=O)S/C(=C/c2ccc(Sc3nc4ccccc4[nH]3)o2)C1=O	90.8*	-0.1	-15.1	-42.5	41.3	88.0*
COc1ccc(S(=O)(=O)N2CCOCC2)cc1NC(=O)c1ccc2c(c1)OCO2	-0.2	nt	nt	nt	nt	nt
CCCCCc1ccc(-c2cn(CN3C(=O)c4ccccc4C3=O)nn2)cc1	71.2*	nt	0.1	15.4	nt	10.9	MPTP swell DR=<0.2*;MPTP counter DR=<2.5*
Clc1ccc2[nH]cc(-c3nnnn3-c3ccccc3)c2c1	75.6*	-4.1	27.2	nt	19.6	82.4*
O=C(CSC1=NS(=O)(=O)c2cc(Cl)ccc2N1)Nc1cccc(F)c1	62.4*	nt	1.6	nt	nt	55.7*
Clc1nc2ccccc2cc1/C=N/Nc1nc2ccccc2[nH]1	15.6	1.7	-7.0	12.1	21.5	nt
O=c1c2c(nc3nc(NCc4cccc5ccccc45)[nH]n13)CCC2	-0.9	-0.1	-14.3	20.8	-3.4	nt
Cc1cc(N/N=C/c2c(O)ccc3ccccc23)nc(-c2ccccc2O)n1	65.6*	-0.2	-11.3	20.8	96.8*	52.4*
CC(=O)N1CCN(Cc2nc3cc(NC(=O)c4cccc(Br)c4)ccc3n2C)CC1	2.0	nt	4.0	7.9	nt	nt
COc1ccc(NC(=S)N(C(C)C)C2CCN(C(C)C)CC2)cc1Cl	nt	nt	0.5	-0.3	nt	nt
COc1ccc(S(=O)(=O)N2CCN(C(=O)CCSc3ccccc3)CC2)cc1	1.2	nt	nt	nt	nt	nt
N/C(=N\OC(=O)Nc1cccc(C(F)(F)F)c1)c1ccno1	71.9*	nt	14.6	11.3	nt	94.1*
O=C(c1ccc2ccccc2c1)N1CCCC1	-0.5	nt	-12.3	nt	nt	nt
N#Cc1ccc(CN2CCN(C(=O)Cn3nc(C(N)=O)c4ccccc4c3=O)CC2)cc1	-0.9	nt	4.9	2.3	nt	nt
